Calls of active or inactive are those of the source.
Assays:
Streptococcus pneumoniae [1] = experiment: Antibacterial activity against penicillin-resistant Streptococcus pneumoniae 700673; assay type: functional
How it was run: (§1)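 Streptococci tested by CLSI broth microdilution in Mueller-Hinton broth with 5% defibrinated horse blood, log-phase inoculum at 1 x 10^5 CFU/ml. Incubated 37°C with shaking, 16 to 20 h, in 5% humidified CO2. Compounds at 1% DMSO final. MIC is the lowest concentration without growth by OD600. Quadruplicate; highest MIC reported.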

[2] = Inhibition of Bacillus subtilis topoisomerase 4
Escherichia coli [3] = experiment: Antibacterial activity against Escherichia coli J53; assay type: functional
Staphylococcus aureus [4] = experiment: Antibacterial activity against Staphylococcus aureus 25923; assay type: functional
How it was run: (§2)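 Broth microdilution per CLSI with modified incubation. Log-phase cultures in cation-adjusted Mueller-Hinton broth, seeded at 1 x 10^5 CFU/ml. Compounds from DMSO stocks, 1% DMSO final. Incubated 37°C, 16 to 20 h, shaken. Growth read as OD600. MIC is the lowest concentration with no apparent growth. Run in quadruplicate; highest value reported.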

Enterococcus faecalis [5] = experiment: Antibacterial activity against vancomycin-resistant Enterococcus faecalis 51299; assay type: functional; how it was run: as §2
[6] = test system: Stenotrophomonas maltophilia; experiment: Antibacterial activity against Stenotrophomonas maltophilia 13637; assay type: functional
Staphylococcus aureus [7] = experiment: Antibacterial activity against mupirocin-sensitive Staphylococcus aureus 2529; assay type: functional
Enterococcus faecium [8] = experiment: Antibacterial activity against Enterococcus faecium 19434; assay type: functional; how it was run: as §2
Staphylococcus aureus [9] = experiment: Antibacterial activity against ciprofloxacin-resistant Staphylococcus aureus Smith; assay type: functional; how it was run: as §2
Streptococcus pneumoniae [10] = experiment: Antibacterial activity against penicillin-resistant Streptococcus pneumoniae 700677; assay type: functional; how it was run: as §1
Bacillus thuringiensis [11] = experiment: Antibacterial activity against Bacillus thuringiensis 33679; assay type: functional
Staphylococcus aureus [12] = experiment: Antibacterial activity against Staphylococcus aureus Smith 13709; assay type: functional; how it was run: as §2
Bacillus subtilis [13] = experiment: Antibacterial activity against Bacillus subtilis BD54; assay type: functional
[14] = Cytotoxicity against human MRC5 cells; assay type: cell-based
How it was run: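 MRC-5 human diploid fibroblasts, 4 x 10^3 cells per well, exposed to compound from DMSO stock (final 1%) in minimal essential medium with 10% fetal calf serum for 72 h at 37°C beside a DMSO-only control.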

Bacillus cereus [15] = experiment: Antibacterial activity against Bacillus cereus 4342; assay type: functional
Klebsiella pneumoniae = experiment: Antibacterial activity against Klebsiella pneumoniae 5657; assay type: functional
Bacillus subtilis [16] = experiment: Inhibition of DNA synthesis in Bacillus subtilis BD54; assay type: functional, organism-based
How it was run: (§3)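 B. subtilis BD54 grown to log phase in C plus 50 medium; compound in DMSO added with [8-3H]adenine at time zero, at 5x or 1x MIC; samples over time. DNA = alkali-insensitive TCA-insoluble label; RNA = total TCA-insoluble minus DNA. Effect judged against diluent-control incorporation.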

Streptococcus pneumoniae [17] = experiment: Antibacterial activity against penicillin-resistant Streptococcus pneumoniae 700671; assay type: functional; how it was run: as §1
Escherichia coli [18] = experiment: Antibacterial activity against ciprofloxacin-resistant Escherichia coli XL1-Blue; assay type: functional; how it was run: as §2
Staphylococcus aureus [19] = experiment: Antibacterial activity against HB-EMAU-resistant Staphylococcus aureus Smith; assay type: functional; how it was run: as §2
[20] = molecular target: T1, DNA polymerase subunit gamma-1 (Homo sapiens, UniProt P54098); experiment: Inhibition of human DNA polymerase gamma
T1 sequence (P54098 whole entry): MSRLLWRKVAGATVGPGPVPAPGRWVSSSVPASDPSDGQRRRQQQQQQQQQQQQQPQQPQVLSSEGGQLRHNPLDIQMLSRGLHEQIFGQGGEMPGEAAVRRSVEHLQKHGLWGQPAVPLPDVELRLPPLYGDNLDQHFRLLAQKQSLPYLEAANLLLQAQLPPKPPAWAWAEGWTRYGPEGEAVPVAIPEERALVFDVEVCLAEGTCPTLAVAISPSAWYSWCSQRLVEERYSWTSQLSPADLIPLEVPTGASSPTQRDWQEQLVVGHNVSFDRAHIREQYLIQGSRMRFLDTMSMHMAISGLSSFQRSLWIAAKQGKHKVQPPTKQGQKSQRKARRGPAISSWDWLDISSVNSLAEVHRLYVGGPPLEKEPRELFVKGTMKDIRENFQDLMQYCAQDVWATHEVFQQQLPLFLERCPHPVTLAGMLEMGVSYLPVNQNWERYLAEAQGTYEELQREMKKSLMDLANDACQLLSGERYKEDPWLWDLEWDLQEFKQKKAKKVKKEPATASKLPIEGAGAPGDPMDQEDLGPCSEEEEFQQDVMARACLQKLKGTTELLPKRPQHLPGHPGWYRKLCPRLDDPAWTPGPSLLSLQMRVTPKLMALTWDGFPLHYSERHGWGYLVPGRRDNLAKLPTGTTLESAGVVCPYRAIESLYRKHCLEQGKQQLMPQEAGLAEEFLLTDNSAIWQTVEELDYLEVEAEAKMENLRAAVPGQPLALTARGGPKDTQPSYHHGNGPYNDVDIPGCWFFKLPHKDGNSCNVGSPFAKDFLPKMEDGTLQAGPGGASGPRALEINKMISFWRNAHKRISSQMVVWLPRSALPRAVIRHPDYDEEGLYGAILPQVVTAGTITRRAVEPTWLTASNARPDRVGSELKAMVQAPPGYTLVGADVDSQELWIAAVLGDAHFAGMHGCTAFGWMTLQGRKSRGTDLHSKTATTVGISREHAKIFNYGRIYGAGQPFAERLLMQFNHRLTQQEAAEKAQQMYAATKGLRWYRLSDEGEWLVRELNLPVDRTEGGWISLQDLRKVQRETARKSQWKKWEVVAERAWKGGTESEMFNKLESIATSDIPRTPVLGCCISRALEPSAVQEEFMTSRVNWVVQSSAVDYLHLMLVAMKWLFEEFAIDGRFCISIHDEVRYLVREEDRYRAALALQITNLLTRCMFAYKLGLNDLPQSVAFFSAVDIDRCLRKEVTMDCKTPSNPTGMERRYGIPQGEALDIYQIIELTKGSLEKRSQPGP
How it was run: (§4)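 Calf thymus pol alpha or human pol gamma, 0.025 to 0.06 U, added to compound dilutions in reaction mixture; 25 min at 37°C; stopped with ice-cold 10% TCA/10 mM pyrophosphate; precipitated [3H]DNA collected on filters and counted. Ki values for dGTP-competitive inhibitors obtained by truncated assay lacking dGTP.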

Enterococcus faecalis [21] = experiment: Antibacterial activity against vancomycin-resistant Enterococcus faecalis 51575; assay type: functional; how it was run: as §2
Streptococcus pneumoniae [22] = experiment: Antibacterial activity against Streptococcus pneumoniae 49619; assay type: functional; how it was run: as §1
[23] = Therapeutic index, CC50 for MRC5 cells/MIC for Staphylococcus aureus Smith; assay type: cell-based; details: human
Enterococcus faecalis [24] = experiment: Antibacterial activity against vancomycin-resistant Enterococcus faecalis 700802; assay type: functional; how it was run: as §2
Enterococcus faecium [25] = experiment: Antibacterial activity against vancomycin and linezolid-resistant Enterococcus faecium F118; assay type: functional; how it was run: as §2
Staphylococcus aureus [26] = experiment: Antibacterial activity against HB-EMAU-resistant and ciprofloxacin-resistant Staphylococcus aureus Smith; assay type: functional; how it was run: as §2
[27] = Inhibition of Bacillus subtilis gyrase
[28] = Inhibition of calf thymus DNA polymerase alpha; design: species or system Bos taurus; how it was run: as §4
Enterococcus faecalis [29] = experiment: Antibacterial activity against Enterococcus faecalis 29212; assay type: functional; how it was run: as §2
Streptococcus pneumoniae [30] = experiment: Antibacterial activity against penicillin-resistant Streptococcus pneumoniae 700674; assay type: functional; how it was run: as §1
Streptococcus pneumoniae [31] = experiment: Antibacterial activity against penicillin-resistant Streptococcus pneumoniae 700670; assay type: functional; how it was run: as §1
Staphylococcus aureus [32] = experiment: Antibacterial activity against methicillin-resistant Staphylococcus aureus B42876; assay type: functional; how it was run: as §2
Pseudomonas aeruginosa = experiment: Antibacterial activity against Pseudomonas aeruginosa 27853; assay type: functional
Staphylococcus aureus [33] = experiment: Antibacterial activity against Staphylococcus aureus Smith in presence of 10% FCS; assay type: functional
[34] = Inhibition of Bacillus subtilis DNA polymerase 3E
How it was run: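 Recombinant B. subtilis pol IIIE. Serial compound dilutions in DMSO; 30 mM Tris pH 7.5, 10 mM Mg acetate, 4 mM DTT, 20% glycerol, 25 µM each dATP/dCTP/dGTP, 10 µM [3H]dTTP, 0.4 mg/ml activated calf thymus DNA; 0.025 to 0.06 U enzyme, 10 min at 30°C. TCA-precipitated, filter-collected label counted by scintillation.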

Staphylococcus aureus [35] = experiment: Antibacterial activity against mupirocin-resistant Staphylococcus aureus 777; assay type: functional; how it was run: as §2
Bacillus anthracis = experiment: Antibacterial activity against Bacillus anthracis Sterne; assay type: functional
Streptococcus pyogenes = experiment: Antibacterial activity against Streptococcus pyogenes 12344; assay type: functional
Bacillus thuringiensis [36] = experiment: Antibacterial activity against Bacillus thuringiensis 10792; assay type: functional
Bacillus cereus [37] = experiment: Antibacterial activity against Bacillus cereus 6464; assay type: functional
Staphylococcus aureus [38] = experiment: Antibacterial activity against methicillin-resistant Staphylococcus aureus 1094; assay type: functional; how it was run: as §2
Staphylococcus aureus [39] = experiment: Antibacterial activity against methicillin-resistant Staphylococcus aureus 1132; assay type: functional; how it was run: as §2
Staphylococcus aureus [40] = experiment: Antibacterial activity against Staphylococcus aureus 1081; assay type: functional; how it was run: as §2
Staphylococcus aureus [41] = experiment: Antibacterial activity against methicillin-resistant Staphylococcus aureus 1123; assay type: functional; how it was run: as §2
Enterococcus faecium [42] = experiment: Antibacterial activity against vancomycin-resistant Enterococcus faecium 1644; assay type: functional; how it was run: as §2
Enterococcus faecium [43] = experiment: Antibacterial activity against vancomycin-resistant Enterococcus faecium B42762; assay type: functional; how it was run: as §2
Bacillus subtilis [44] = experiment: Inhibition of protein synthesis in Bacillus subtilis BD54; assay type: functional, organism-based
How it was run: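 Log-phase B. subtilis BD54 in C plus 50 medium; compound in DMSO (5x or 1x MIC) and L-[4,5-3H]leucine added together at time zero; samples taken at intervals. Protein synthesis measured as TCA-precipitable radioactivity, compared with diluent-control incorporation.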

Bacillus subtilis [45] = experiment: Inhibition of RNA synthesis in Bacillus subtilis BD54; assay type: functional, organism-based; how it was run: as §3

CCc1cc(Nc2cc(=O)n(CCCCN3CCN(c4c(F)cc5c(=O)c(C(=O)O)cn(C6CC6)c5c4F)CC3C)c(=O)[nH]2)ccc1C (stereo not drawn)
0.313 µg/mL: MIC (Streptococcus pneumoniae [1]) | MIC (Streptococcus pneumoniae [10]) | MIC (Staphylococcus aureus [12]) | MIC (Streptococcus pneumoniae [17]) | MIC (Streptococcus pyogenes)
active: Activity (Bacillus subtilis [16])
0.156 µg/mL: MIC (Bacillus thuringiensis [11]) | MIC (Bacillus subtilis [13]) | MIC (Bacillus cereus [15]) | MIC (Bacillus anthracis) | MIC (Bacillus thuringiensis [36]) | MIC (Bacillus cereus [37])
20 µg/mL: MIC (Klebsiella pneumoniae) | MIC (Staphylococcus aureus [26])
1.25 µg/mL: MIC (Enterococcus faecalis [5]) | MIC (Staphylococcus aureus [9]) | MIC (Escherichia coli [18]) | MIC (Enterococcus faecalis [21]) | MIC (Enterococcus faecalis [24]) | MIC (Enterococcus faecium [25]) | MIC (Enterococcus faecalis [29]) | MIC (Staphylococcus aureus [38]) | MIC (Staphylococcus aureus [41]) | MIC (Enterococcus faecium [42]) | MIC (Enterococcus faecium [43])
> 482 µM: Ki [28] | Ki [34]
10 µg/mL: MIC [6]
0.625 µg/mL: MIC (Staphylococcus aureus [4]) | MIC (Staphylococcus aureus [19]) | MIC (Streptococcus pneumoniae [22]) | MIC (Streptococcus pneumoniae [30]) | MIC (Streptococcus pneumoniae [31]) | MIC (Staphylococcus aureus [33]) | MIC (Staphylococcus aureus [39]) | MIC (Staphylococcus aureus [40])
43.6 µM: IC50 [2]
31 µM: IC50 [27]
2.5 µg/mL: MIC (Escherichia coli [3]) | MIC (Enterococcus faecium [8]) | MIC (Staphylococcus aureus [32]) | MIC (Staphylococcus aureus [35])
684 µM: Ki [20]
> 128: selectivity ratio [23]
5 µg/mL: MIC (Staphylococcus aureus [7])
> 80 µg/mL: CC50 [14] | MIC (Pseudomonas aeruginosa)

CCc1cc(Nc2cc(=O)n(CCCCO)c(=O)[nH]2)ccc1C
1.25 µg/mL: MIC (Bacillus subtilis [13]) | MIC (Bacillus cereus [15]) | MIC (Streptococcus pyogenes) | MIC (Bacillus thuringiensis [36]) | MIC (Bacillus cereus [37])
> 1010 µM: Ki [20]
> 80 µg/mL: MIC (Escherichia coli [3]) | MIC [6] | MIC (Klebsiella pneumoniae) | MIC (Escherichia coli [18]) | MIC (Staphylococcus aureus [19]) | MIC (Staphylococcus aureus [26]) | MIC (Pseudomonas aeruginosa)
20 µg/mL: MIC (Staphylococcus aureus [7]) | MIC (Staphylococcus aureus [33])
46 µg/mL: CC50 [14]
> 500 µM: IC50 [2] | IC50 [27]
active: Activity (Bacillus subtilis [16])
10 µg/mL: MIC (Enterococcus faecium [25]) | MIC (Staphylococcus aureus [35])
inactive: Activity (Bacillus subtilis [44]) | Activity (Bacillus subtilis [45])
2.5 µg/mL: MIC (Streptococcus pneumoniae [1]) | MIC (Streptococcus pneumoniae [10]) | MIC (Bacillus thuringiensis [11]) | MIC (Streptococcus pneumoniae [17]) | MIC (Streptococcus pneumoniae [22]) | MIC (Bacillus anthracis) | MIC (Enterococcus faecium [42])
5 µg/mL: MIC (Staphylococcus aureus [4]) | MIC (Enterococcus faecalis [5]) | MIC (Enterococcus faecium [8]) | MIC (Staphylococcus aureus [9]) | MIC (Staphylococcus aureus [12]) | MIC (Enterococcus faecalis [21]) | MIC (Enterococcus faecalis [24]) | MIC (Enterococcus faecalis [29]) | MIC (Streptococcus pneumoniae [30]) | MIC (Streptococcus pneumoniae [31]) | MIC (Staphylococcus aureus [32]) | MIC (Staphylococcus aureus [38]) | MIC (Staphylococcus aureus [39]) | MIC (Staphylococcus aureus [40]) | MIC (Staphylococcus aureus [41]) | MIC (Enterococcus faecium [43])
